The text below walks through data of ChEMBL document CHEMBL1149287, “Synthetic bryostatin analogues activate the RasGRP1 signaling pathway” (J Med Chem, 2004).

Active and inactive are the calls of the source. The calls are words filed in the database; no cut-off is given here.

Test [1] concerns Thymocyte. The test can be described thus: Activation of ERK in wild type mouse thymocytes at 100 nM. Type of test: functional, cell-based. Summed up:
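Wild-type mouse thymocytes (RPMI 1640, 10% FBS) exposed 10 min to DAG analogue at 100, 10 or 1 nM, then lysed; phospho-Erk p44/p42 detected by immunoblot.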

Another test has as its system PBL. The test can be described thus: Induction of T cell activation marker CD69 expression in PBL cells. Type of test: functional, cell-based. The settings on record: Homo sapiens. An outline of the steps: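 Human peripheral blood lymphocytes from a healthy donor, isolated on Ficoll-hypaque, treated immediately overnight in RPMI with 100 nM DAG analogue or DMSO; fixed in 2% paraformaldehyde, co-stained for CD4 (FITC) and CD69 (PE), analysed by flow cytometry.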

The test system of test [2] is Lymphocyte. The test can be described thus: Induction of T cell activation marker CD69 expression in concanavalin-A activated CD8+ mouse spleen lymphocytes. Type of test: functional, tissue-based.
The test system of test [3] is Thymocyte. The test can be described thus: Activation of ERK in knockout mouse RasGRP1- mutant thymocytes. Format: functional, cell-based. Summed up:
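Thymocytes isolated in RPMI 1640 with 10% FBS from young wild-type or RasGRP1 knockout mice, given DMSO or DAG analogue for 10 min, then lysed and immunoblotted for phospho-Erk p44/p42.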

For test [4], the target named is T1, RAS guanyl-releasing protein 1 (Homo sapiens) (UniProt O95267).
T1 sequence (whole entry): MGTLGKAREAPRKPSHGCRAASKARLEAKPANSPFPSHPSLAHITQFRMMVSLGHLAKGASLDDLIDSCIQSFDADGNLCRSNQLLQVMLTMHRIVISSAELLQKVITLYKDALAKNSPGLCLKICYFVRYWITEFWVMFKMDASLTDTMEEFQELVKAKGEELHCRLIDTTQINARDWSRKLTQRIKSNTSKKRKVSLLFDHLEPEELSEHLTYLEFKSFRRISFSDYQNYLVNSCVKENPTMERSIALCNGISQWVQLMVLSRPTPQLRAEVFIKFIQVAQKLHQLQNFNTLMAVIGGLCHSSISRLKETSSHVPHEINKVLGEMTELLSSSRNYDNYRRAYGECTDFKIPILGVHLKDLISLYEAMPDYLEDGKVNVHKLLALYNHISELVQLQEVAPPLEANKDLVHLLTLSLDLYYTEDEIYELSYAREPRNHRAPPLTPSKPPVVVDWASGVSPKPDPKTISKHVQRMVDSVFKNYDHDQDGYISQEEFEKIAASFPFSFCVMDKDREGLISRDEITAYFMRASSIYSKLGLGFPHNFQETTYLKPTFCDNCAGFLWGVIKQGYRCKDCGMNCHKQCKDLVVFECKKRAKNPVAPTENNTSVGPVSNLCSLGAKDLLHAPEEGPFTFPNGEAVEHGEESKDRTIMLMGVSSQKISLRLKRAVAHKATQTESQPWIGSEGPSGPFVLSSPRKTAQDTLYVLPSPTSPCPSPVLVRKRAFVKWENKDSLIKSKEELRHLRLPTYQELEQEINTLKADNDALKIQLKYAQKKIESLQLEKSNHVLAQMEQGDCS
Briefly: Induction of translocation of RasGRP1 to plasma membrane in HEK293 cells. Format: cell-based. An outline of the steps: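 HEK-293 cells on glass coverslips transfected with 5 μg pEF-GFP-RasGRP1 (or pEF-GFP), after 48 h given 100 nM DAG analogue or DMSO for 10 min at 37 °C, fixed in 4% paraformaldehyde; GFP location imaged by confocal microscopy, at least five 0.45 μm slices per cell.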

Test [5] has as its system Rat2. The test can be described thus: Accumulation of Ras-GTP level in Rat2 cells expressing empty pBabePuro vector. Type of test: functional, cell-based. The settings on record: Rattus norvegicus. Summed up: (§1)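 Rat2 fibroblasts (DMEM, 10% FBS) stably carrying retroviral pBabePuro, empty or with human RasGRP1 cDNA, exposed 10 min to 100 nM DAG analogue or DMSO vehicle. Ras-GTP measured by Ras-binding-domain pulldown with pan-Ras immunoblot; phospho-Erk p44/p42 and total Ras by immunoblot.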

Test [6] concerns Lymphocyte. Briefly: Induction of T cell activation marker CD69 expression in concanavalin-A activated CD4+ mouse spleen lymphocytes. Type of test: functional, tissue-based.
A further test deals with Jurkat. Briefly: Induction of T cell activation marker CD69 expression in Jurkat T cells at 100 nM. Type of test: functional, cell-based. As to conditions: Homo sapiens. Summed up: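 Jurkat T cells kept in RPMI with 10% FBS, incubated overnight with 100 nM DAG analogue or DMSO, fixed in 2% paraformaldehyde, stained with PE-anti-CD69, surface CD69 read by FACS.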
For test [7], the system named is Rat2. The test can be described thus: Induction of increase in Ras-GTP level in Rat2 cells expressing human […] at 100 nM. Type of test: functional, cell-based. An outline of the steps: as §1

`CCCCCCCC(=O)O[C@H]1/C(=C/C(=O)OC)CC2C[C@H]([C@@H](CC)OC)OC(=O)C[C@H](O)C[C@@H]3CCC[C@H](C[C@H]4CCO[C@H](/C=C/C(C)(C)[C@]1(O)O2)O4)O3`: the result (in the test with Thymocyte [1]; in the test on PBL; with Lymphocyte [2]; in test [4]; in the test on Lymphocyte [6]; with Jurkat) was Active. Further, in the test with Rat2 [7], the result was Active. Further, the result in the test on Thymocyte [3] and with Rat2 [5] was inactive.

For the molecule `CCCCCCCCCCCCCC(=O)O[C@@H]1[C@@H](C)[C@@]2(O)[C@@H](C=C(CO)C[C@]3(O)C(=O)C(C)=C[C@@H]23)[C@@H]2C(C)(C)[C@]12OC(C)=O`, the result (in the test on Thymocyte [1]; in the test with PBL; with Lymphocyte [2]; in test [4]; with Lymphocyte [6]; with Jurkat) was Active. Besides, the result in the test on Rat2 [7] was Active. The result in the test on Thymocyte [3] and in the test on Rat2 [5] was inactive.

In the case of `CCCCCCCC(=O)O[C@H]1/C(=C/C(=O)OC)CC2C[C@H]([C@H](O)CC)OC(=O)C[C@H](O)C[C@@H]3CCC[C@H](C[C@H]4CCO[C@H](/C=C/C(C)(C)[C@]1(O)O2)O4)O3`, the outcome (with Thymocyte [1]; with PBL; in the test on Lymphocyte [2]; in test [4]; in the test with Lymphocyte [6]; with Jurkat) was Active. The result with Rat2 [7] was Active. In addition, the outcome in the test with Thymocyte [3] and in the test with Rat2 [5] was inactive.
